Only some compounds are listed: those with a hit (about 4% of all), similar ones and a draw of the others.
TAAR1 antag: antagonists of human TAAR1. CHO RD-HGA16 TAAR1, Fluo-8 calcium fluorescence, antagonist. inhibition, % at 3 µM. 360,000 compounds, 1.5% hits. AID 624466;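 active = inhibition above a per-plate cutoff, the mean inhibition of test compounds on that plate plus 3 SD, cut at about 49% in these data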;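 note: 0% = DMSO plus EC80 beta-PEA response and 100% = DMSO alone without agonist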
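Test system: hTAAR1-expressing CHO RD-HGA16 cells, Gα16-coupled; Probe or stimulus: EC80 β-phenethylamine stimulus; Compound dosing: single nominal final test compound concentration of 3 µM; Timing: 140 s kinetic read after compound, 140 s after agonist; Signal: Fluo-8 calcium-sensitive fluorescence; Measure: % inhibition of agonist calcium response; Controls: DMSO and EC80 PEA controls.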
DAGLB inh: blocks human DAGLB lipase activity | Q8NCG7 | HEK293T DAGLB membrane lysate, EnzChek fluorogenic substrate | inhibition, % at 5.17 µM | 340,000 compounds, 0.059% hits | AID 504411; in the data active = inhibition above about 34%;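 note: 0% = enzyme with vehicle and 100% = wells lacking enzyme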
MPTP inh: blocks calcium-induced mitochondrial swelling; inhibition, % at 10 µM; 360,000 compounds, 1.4% hits; isolated mouse mitochondria, Ca2+ swelling absorbance, 30 min;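 active = inhibition of 50% or more, scaled per plate between neutral and stimulator controls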;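 note: 0% = DMSO wells given calcium and 100% = 1 mM EGTA wells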
GPR7 antagonist: human neuropeptides B/W receptor 1 antagonism; P48145; GPR7-expressing cells, fluorescence antagonist assay; inhibition, % at 4.4 µM; 290,000 compounds, 1.1% hits; in the data active = inhibition above about 16%, passing the limit was not always enough;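 note: cells stimulated with the agonist NPW; 0% = agonist with vehicle and 100% = vehicle without agonist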
Target sequence (P48145 whole entry, looked up): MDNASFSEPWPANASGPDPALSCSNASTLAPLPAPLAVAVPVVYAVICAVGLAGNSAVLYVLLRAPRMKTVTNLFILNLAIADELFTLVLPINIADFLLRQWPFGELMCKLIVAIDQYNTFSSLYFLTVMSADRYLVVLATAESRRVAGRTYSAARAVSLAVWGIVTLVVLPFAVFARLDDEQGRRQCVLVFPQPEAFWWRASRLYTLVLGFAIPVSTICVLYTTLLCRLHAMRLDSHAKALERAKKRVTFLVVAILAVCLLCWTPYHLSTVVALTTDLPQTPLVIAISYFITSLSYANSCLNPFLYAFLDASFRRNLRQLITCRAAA
TAAR1 ag: agonists of human TAAR1 | 360,000 compounds, 0.99% hits | CHO RD-HGA16 TAAR1, Fluo-8 calcium fluorescence; vehicle wells 0%, saturating PEA agonist 100% | activation, % at 3 µM | Q96RJ0;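 active = activation above the mean activation of all test compounds in the run plus 3 SD, cut at about 38% in these data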
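Signal – calcium-sensitive Fluo-8 signal, excitation 470-495, emission 515-575 nm · System – RD-HGA16 (CHO) cells co-expressing Gα16 and hTAAR1 · Incubation – 17-24 h seeding, 75 min 37 °C dye, 30 min RT · Compound dosing – 3 µM single concentration · Repeats – no replicates (n 1)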
MPTP counter: membrane potential counter-screen of mitochondrial pore inhibitors | shares compounds with MPTP inh | isolated mitochondria, Rhodamine 123 fluorescence | inhibition, % at 10 µM | 5,000 compounds, 78% hits | AID 624504; in the data active = inhibition above about 22%;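 note: 0% = DMSO vehicle and 100% = positive control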
MPTP abs DR: dose response confirmation of mitochondrial permeability transition pore inhibitors; shares compounds with MPTP inh; isolated mitochondria swelling, absorbance; IC50, µM; 780 compounds, 58% hits; AID 651561; in the data active = IC50 below about 20 µM
MPTP cs DR: counter-screen for mitochondrial permeability transition pore inhibitors, dose response. shares compounds with MPTP inh. isolated mitochondria counterscreen, fluorescence read-out. 780 compounds, 49% hits. IC50, µM; in the data active = IC50 below about 80 µM
* = called active by the depositor; i = inactive; . = no result given.

SMILES	TAAR1 antag	DAGLB inh	MPTP inh	GPR7 antagonist	TAAR1 ag	MPTP counter	others
COC(=O)C1C(c2ccc(F)cc2)CC2CCC1N2C (stereo not drawn)	4	.	.	.	1	.
COc1ccc2[nH]c(C)c(CCNCc3cccnc3)c2c1	-4	-3	0	.	10	.
C=CCn1c(O)c(C(CC)=Nc2ccc(N(CC)CC)cc2)c(=O)[nH]c1=O	8	-1	75*	-10	4	29*
O=C1NC(=S)N(c2ccccc2)C(=O)/C1=C/c1ccco1	8	3	0	-13	2	.
Cc1ccc2c(c1)C1CN(C)CCC1N2C(=O)Nc1cccc(Cl)c1 (stereo not drawn)	22	2	94*	9	34	91*
CC(=O)c1cn(Cc2ccccc2C#N)c2ccccc12	7	-2	77*	14	4	90*
CC[C@@H](O)C[C@H]1CCC[C@@]2(C[C@@H]3OC(=O)/C=C/[C@@](C)(O)[C@@H](O)[C@H](C)[C@@H](O)[C@H](OC4CCC(N(C)C)C(C)O4)[C@@H](O)[C@](C)(O)CCCCC/C=C/[C@@H]4CC(C)(C)O[C@@]4(O)C[C@H](O2)[C@H]3C)O1 (stereo partly drawn)	-11	0	-1	.	17	.
Cc1cccc(N2C(=O)NC(=O)/C(=C\c3cnc(-c4ccccc4)nc3)C2=O)c1	-2	6	-2	-9	3	.
N#CC1c2ccccc2-n2nncc2CN1S(=O)(=O)c1cc(Cl)cc(Cl)c1 (stereo not drawn)	-15	1	0	.	1	.
O=C1NC(=O)N(c2ccccc2)C(=O)/C1=C/c1ccc(Sc2ccccc2)o1	.	27	51*	-7	.	43*
COc1cc2c(cc1OC)[C@@H]1C(=O)c3ccc4c(c3O[C@@H]1CO2)C[C@H](C(C)C)O4	5	0	96*	21*	7	83*
ClC(Cl)=C(c1ccc(Cl)cc1)c1ccc(Cl)cc1	-12	0	77*	.	1	-3	MPTP abs DR=i;MPTP cs DR=78*
CN1OC[C@@H]2CN3C4(C[C@@H]21)c1ccccc1C3(c1ccccc1)c1ccccc14	-36	.	.	.	1	.
COc1cc(OC)c(OC)cc1/C=C1/C(=O)NC(=O)N(Cc2ccccc2)C1=O	-11	5	60*	-7	1	37*
COC(=O)C1=C(c2ccc(OC)c(OC)c2)C[C@@H]2CC[C@H]1N2C(=O)N1CCOCC1	5	4	0	.	3	.
CCOC(=O)[C@]12Cc3cc(C)ccc3[C@H]1N(C(C)C)C(=O)c1ccccc12	-39	.	-2	.	0	.
CC(=NNC(=S)N1CC2CCC(CC2)C1)c1nccs1	-9	10	-1	.	2	.
CN(C)c1ccc(/C=C/c2cc[n+](C)c3ccccc23)cc1	-13	12	75*	-3	1	66*
CCC(c1nnnn1-c1ccc(OC)cc1)N1CCC(n2c(=O)[nH]c3ccccc32)CC1 (stereo not drawn)	36	.	-2	.	14	.
Oc1c(Cl)c(Cl)c(Cl)c(Cl)c1Cl	-2	9	73*	.	22	88*
CCCCc1ccc2[nH]cc(CCN)c2c1	-11	1	1	14	26	.
CN(C(=O)COC(=O)c1cn(C)c2ccccc12)C1CCCCC1	9	-1	0	.	16	.
O=Cc1cn(Cc2ccccc2F)c2ccccc12	5	-3	2	5	10	.
CC(=O)c1cn(Cc2ccccc2F)c2ccccc12	10	-2	73*	10	2	70*
CCOC(=O)[C@]12Cc3ccccc3[C@H]1N(CCC(=O)OC)C(=O)c1ccccc12	-24	.	-1	.	3	.
SMILES	TAAR1 antag	DAGLB inh	MPTP inh	GPR7 antagonist	TAAR1 ag	MPTP counter	others
CCC(=NCCOc1ccc(Cl)cc1)c1c(O)n(C)c(=O)n(C)c1=O	27	-6	96*	-2	14	90*
CCCCC1(CCCC)C(=O)NC(=Nc2cccc(C)c2)NC1=O	-9	2	92*	-9	9	93*
NC(Cc1ccccc1)c1csc(Nc2ccccn2)n1 (stereo not drawn)	12	.	1	.	6	.
CCCc1nc2ccc(Br)cc2c(=O)n1-c1ccc([N+](=O)[O-])c(C(F)(F)F)c1	5	-7	94*	-5	13	79*
CN(C)c1ccc(/C=C/C=C/c2sc3ccccc3[n+]2C)cc1	2	4	57*	-8	-1	65*
Clc1cc(Cl)cc(CN2Cc3cc(Br)ccc3-n3nncc3C2)c1	-23	.	.	.	-2	.
COc1ccc(N2C(=O)NC(=O)/C(=C\c3ccc([N+](=O)[O-])s3)C2=O)cc1	-14	14	56*	-8	1	-13
COCCNCCOc1ccc(C(C)(C)c2ccccc2)cc1	-2	-5	78*	8	20	-9	MPTP abs DR=7.7*;MPTP cs DR=>80
CCN1C(=O)/C(=C/c2ccc(N(CC)CC)cc2OC)C(=O)NC1=S	3	3	66*	-4	18	-13
CCCCCSc1cc(OC)c(CCNC)cc1OC	-10	-1	86*	8	37	-20	MPTP abs DR=5.3*;MPTP cs DR=>80
CCCC1(CCC)C(=O)NC(=Nc2ccccc2)NC1=O	-5	0	2	-9	1	.
O=C(c1cc(C(=O)NCc2ccccc2)c(=O)n(Cc2ccccc2)c1)c1cc(Br)ccc1O	21	-1	84*	-8	6	72*
COC(=O)C1=C(c2ccc(F)cc2OCc2ccccc2)C[C@@H]2CC[C@H]1N2C(=O)NC1CC1	-11	1	-1	.	10	.
COc1cccc(NC2=NCCCS2)c1	-18	-2	0	-4	2	.
O=C1NC(=O)N(CCc2ccc(F)cc2)C(=O)/C1=C/c1ccco1	-30	20	5	-14	12	.
C[n+]1c(-c2ccccc2)sc2ccccc21	4	-3	0	13	5	.
O=P1(c2ccccc2)Nc2ccccc2N1c1ccccc1 (stereo not drawn)	-30	-1	2	.	7	.
COc1cc2c(cc1OC)C1C(=O)c3ccc4c(c3OC1CO2)CC(C(C)C)O4 (stereo not drawn)	8	-2	103*	.	4	88*
NCCc1ccc(S(N)(=O)=O)cc1	-10	0	0	-13	8	.
CN1C2(C)c3ccccc3C1(c1ccccc1)c1ccccc12	-15	.	.	.	2	.
CCC(=NCCc1c[nH]c2ccccc12)c1c(O)n(C)c(=O)n(C)c1=O	50*	1	70*	0	13	59*
CC[n+]1c(/C=C/C=C/c2ccc(N(C)C)cc2)sc2ccccc21	-5	20	134*	4	1	71*

Screening results (PubChem BioAssay)
